Rows were chosen to be rich in hits. Some 1.6% of all compounds tested hit in one or more screens of this group.
Arr AP2 block: human beta-arrestin and AP2 interaction inhibition; inhibition, % at 10 µM; FITC-arrestin peptide / GST-AP2 beads, flow cytometry; AP2 beta2 appendage carries R879A mutation; 340,000 tested, 0.31% active;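 active = inhibition above a set limit, near 3 SD of compounds lacking own fluorescence, cut at about 54% in these data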
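Test system: GST-tagged AP2 beta2-adaptin appendage (R879A) on 4 µm glutathione beads; also added: fluorescein-tagged arrestin peptide at 50 nM final; timing: 12 min plus 1 h, RT; signal: flow cytometry, FL1 (488/535 nm); read-out: percent drop in bead-associated FITC signal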
MT1-MMP act inh: inhibitors of human MT1-MMP activation. HT1080 RFP-PRO-GFP cells, GFP/RFP ratio fluorescence, overnight; percent of plate control window, DMSO zero. AID 651647. GFP/RFP ratio change, % at 20 µM. 360,000 tested, 0.061% active;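 active = GFP/RFP ratio change of at least 30% with cell ATP level not reduced by more than half and red fluorescence within 50% of control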
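Test system: HT1080 cells expressing an RFP-PRO-GFP fluorescent reporter construct / Compound dosing: single-point 20 µM compound, 1% DMSO / Schedule: cells overnight before dosing, compound overnight, 37 °C, 5% CO2 / Evaluation: GFP/RFP fluorescence ratio / Control set: DMSO and RFP-L50D-GFP cell wells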
TbMetRS inhib: blocks T. brucei methionyl-tRNA synthetase activity; purified T. brucei MetRS, ATP depletion, Kinase-Glo luminescence; inhibition, % at 11.9 µM; 360,000 tested, 0.4% active;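 active = inhibition above a per-plate cutoff of the control wells' mean inhibition plus 3 SD, cut at about 5.5% in these data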
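Material – parasite MetRS enzyme · Medium – HEPES-MgCl2-KCl buffer plus DTT, spermine, BSA, pyrophosphatase · Reagent – ATP, methionine and E. coli bulk tRNA substrates · Times – 15 min enzyme-compound preincubation, 2 h reaction, 10 min detection, 25 °C · Measured by – luminescence of leftover ATP · Evaluation – percent inhibition relative to median high and low control wells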
SKN-1 inh: C. elegans SKN-1 inhibition | inhibition, % at 21.8 µM | C. elegans VP596 Pgst-4::GFP/RFP ratio, acrylamide-induced, 24 h | 360,000 tested, 0.49% active;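 active = interference check ratio from 0.5 to 1.5 plus GFP to RFP signal ratio inhibition reaching or exceeding a fixed threshold, cut at about 30% in these data, passing the limit was not always enough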
Rin1-Abl PPI inh: human Rin1-Abl interaction inhibition. AID 588664. P00519+Q13671. 360,000 tested, 0.4% active. TR-FRET Rin1/Abl binding, biochemical. inhibition, % at 7.35 µM; in the data active = inhibition above about 5%, passing the limit was not always enough
Target sequence (P00519 whole entry, looked up): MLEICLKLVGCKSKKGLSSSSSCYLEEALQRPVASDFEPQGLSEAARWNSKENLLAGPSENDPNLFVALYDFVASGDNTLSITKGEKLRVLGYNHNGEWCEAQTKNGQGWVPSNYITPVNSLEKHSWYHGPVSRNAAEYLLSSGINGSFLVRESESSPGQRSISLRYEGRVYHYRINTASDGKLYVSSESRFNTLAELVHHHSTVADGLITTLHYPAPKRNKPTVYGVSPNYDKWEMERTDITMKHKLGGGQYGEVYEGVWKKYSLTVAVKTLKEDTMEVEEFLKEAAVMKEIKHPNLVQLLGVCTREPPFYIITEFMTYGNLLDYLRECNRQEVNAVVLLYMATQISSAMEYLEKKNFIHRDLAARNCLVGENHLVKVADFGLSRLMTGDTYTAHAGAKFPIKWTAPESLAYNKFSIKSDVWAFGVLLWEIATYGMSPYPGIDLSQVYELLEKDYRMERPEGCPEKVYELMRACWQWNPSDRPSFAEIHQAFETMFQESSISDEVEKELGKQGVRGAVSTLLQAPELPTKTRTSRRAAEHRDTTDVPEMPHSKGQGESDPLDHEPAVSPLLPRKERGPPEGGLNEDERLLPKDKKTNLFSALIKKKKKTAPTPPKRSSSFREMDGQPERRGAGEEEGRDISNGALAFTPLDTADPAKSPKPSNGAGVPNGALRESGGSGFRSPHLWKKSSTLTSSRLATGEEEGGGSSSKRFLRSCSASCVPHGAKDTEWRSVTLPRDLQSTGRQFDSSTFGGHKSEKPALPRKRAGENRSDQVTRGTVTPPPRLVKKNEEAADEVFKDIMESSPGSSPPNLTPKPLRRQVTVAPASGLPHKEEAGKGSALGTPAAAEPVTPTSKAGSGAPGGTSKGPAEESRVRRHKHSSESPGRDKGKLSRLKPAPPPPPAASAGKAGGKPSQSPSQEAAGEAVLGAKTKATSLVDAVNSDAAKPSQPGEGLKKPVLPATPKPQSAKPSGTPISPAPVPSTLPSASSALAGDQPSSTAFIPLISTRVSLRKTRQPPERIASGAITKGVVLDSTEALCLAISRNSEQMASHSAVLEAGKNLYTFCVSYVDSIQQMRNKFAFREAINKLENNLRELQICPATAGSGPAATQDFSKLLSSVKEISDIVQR
Target sequence (Q13671 whole entry, looked up): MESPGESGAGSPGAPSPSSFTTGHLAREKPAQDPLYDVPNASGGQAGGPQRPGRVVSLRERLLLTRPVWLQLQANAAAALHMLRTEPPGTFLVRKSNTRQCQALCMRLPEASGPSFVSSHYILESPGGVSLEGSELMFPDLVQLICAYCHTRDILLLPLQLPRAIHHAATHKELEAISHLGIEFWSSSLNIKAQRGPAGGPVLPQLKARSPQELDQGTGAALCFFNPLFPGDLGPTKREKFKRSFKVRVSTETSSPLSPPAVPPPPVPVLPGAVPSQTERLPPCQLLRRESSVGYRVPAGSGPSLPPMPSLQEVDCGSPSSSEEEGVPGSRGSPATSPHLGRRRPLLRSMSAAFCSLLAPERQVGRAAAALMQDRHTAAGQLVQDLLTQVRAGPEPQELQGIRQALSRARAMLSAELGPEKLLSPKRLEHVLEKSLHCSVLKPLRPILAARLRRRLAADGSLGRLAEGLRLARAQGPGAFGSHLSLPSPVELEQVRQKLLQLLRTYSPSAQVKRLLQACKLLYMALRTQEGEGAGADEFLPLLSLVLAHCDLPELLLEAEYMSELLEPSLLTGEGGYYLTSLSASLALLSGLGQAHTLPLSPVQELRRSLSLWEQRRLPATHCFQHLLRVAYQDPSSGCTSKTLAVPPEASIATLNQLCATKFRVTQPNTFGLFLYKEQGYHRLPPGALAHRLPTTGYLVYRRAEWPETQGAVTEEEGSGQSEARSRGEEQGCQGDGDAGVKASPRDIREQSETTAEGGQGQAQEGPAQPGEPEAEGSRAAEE
Tb MetRS conf: confirmation of Trypanosoma brucei MetRS inhibitors | shares compounds with TbMetRS inhib | T. brucei MetRS enzyme, luminescence (ATP depletion) | inhibition, % at 11.9 µM | 1,400 tested, 93% active; in the data active = inhibition above about 7%
Jurkat tox: counter-screen for T. brucei MetRS inhibitors: Jurkat cell cytotoxicity; inhibition, % at 8.3 µM; shares compounds with TbMetRS inhib; Jurkat cells viability, ATP luminescence; AID 624413; 1,400 tested, 12% active; in the data active = inhibition above about 15%
TbMetRS FP orth: T. brucei MetRS inhibition, orthogonal assay | shares compounds with TbMetRS inhib | purified T. brucei MetRS, fluorescence polarization | inhibition, % at 11.9 µM | 1,400 tested, 44% active; in the data active = inhibition above about 17%
Of the large screens only hits and unclear results are named; the others gave an inactive call (follow-up assays come after a bar, where shown).

O=C(/C=C/Nc1ccccc1F)c1ccc(Br)cc1	none
O=C(C(=O)N1CCN(C(=O)c2ccco2)CC1)c1c[nH]c2ccccc12	TbMetRS inhib 5.8 | Tb MetRS conf 12.0 | Jurkat tox inactive | TbMetRS FP orth inactive
Cc1ccc(C2=NS(=O)(=O)N(C)C(C(=O)NCc3ccc(F)cc3)=C2)cc1	TbMetRS inhib 9.8 | Tb MetRS conf 17 | Jurkat tox inactive | TbMetRS FP orth inactive
c1ccc2cc(OCc3nc4ccccc4[nH]3)ccc2c1	TbMetRS inhib 6.0 | Tb MetRS conf 6.8 | Jurkat tox inactive | TbMetRS FP orth inactive
COc1ccc(OC)c(COC(=O)c2cccc(S(=O)(=O)N3CCCCC3)c2)c1	none
Fc1ccc(NC(=S)NCCc2ccc(Cl)cc2)cc1	none
O=C(NC(=O)c1cccc(F)c1)OC[C@@H]1CCCN2CCCC[C@H]12	none
Cc1nonc1NC(=O)CSc1nc2ccc(Cl)cc2[nH]1	TbMetRS inhib 18.8 | Tb MetRS conf 33.4 | Jurkat tox inactive | TbMetRS FP orth 17.9
N#Cc1nc(COc2ccc(Cl)cc2Cl)oc1N1CCOCC1	TbMetRS inhib 11 | Tb MetRS conf 22 | Jurkat tox inactive | TbMetRS FP orth inactive
O=C(CSc1nc2cc3ccccc3cc2[nH]1)Nc1ccc(F)cc1	TbMetRS inhib 21.8 | Tb MetRS conf 28.3 | Jurkat tox inactive | TbMetRS FP orth 22.9
S=C(NCCSCc1ccccc1Cl)Nc1ccccc1	none
O=C(Nc1ccccc1)c1ccc(=O)n(Cc2ccc(F)c(F)c2)c1	TbMetRS inhib 9.6 | Tb MetRS conf 17.9 | Jurkat tox inactive | TbMetRS FP orth inactive
O=C(Cn1cnc2ccccc21)Nc1cccc([N+](=O)[O-])c1	TbMetRS inhib 81 | Tb MetRS conf 95 | Jurkat tox inactive | TbMetRS FP orth 71
O=C(C[C@H]1C(=O)N(Cc2ccccc2)C[C@@H]1Cc1ccccc1)Nc1ccc(Br)cc1	TbMetRS inhib 10.3 (no result: Arr AP2 block) | Tb MetRS conf 29.7 | Jurkat tox inactive | TbMetRS FP orth inactive
Cc1nc(Nc2ccccc2)[nH]c(=O)c1CCC(C)C	TbMetRS inhib 7.5 | Tb MetRS conf 52 | Jurkat tox inactive | TbMetRS FP orth 24
CCOc1cc(/C=C2\SC(=O)N=C2N)ccc1O	TbMetRS inhib 32 | Tb MetRS conf 44 | Jurkat tox inactive | TbMetRS FP orth 19
O=C(NC1CCCCC1)c1ccc(-n2cncn2)c([N+](=O)[O-])c1	TbMetRS inhib 24 | Tb MetRS conf 51 | Jurkat tox inactive | TbMetRS FP orth 28
Fc1ccc2[nH]c3c(NCCN4CCOCC4)ncnc3c2c1	TbMetRS inhib 27 | Tb MetRS conf 47 | Jurkat tox inactive | TbMetRS FP orth 20
CCCCC1CC2=C(C(=O)OC(C)(C)O2)C(c2ccc3ccccc3c2)O1 (stereo not given)	none (no result: Arr AP2 block)
O=C(Nc1ccccc1)c1cc(C2CCCCN2S(=O)(=O)Cc2cccc(C(F)(F)F)c2)on1 (stereo not given)	none (no result: Arr AP2 block)
O=C(Nc1ccc(Cl)cc1)Nc1ccccc1C(=O)NCc1ccco1	TbMetRS inhib 13.8 | Tb MetRS conf 19.7 | Jurkat tox inactive | TbMetRS FP orth inactive
COc1ccccc1CN1CC(C(=O)NCc2cc(F)ccc2C)CCC1=O (stereo not given)	none
COC(=O)C[C@H]1CC[C@H](NC(=O)Nc2ccccc2OC)[C@@H](CO)O1	none (no result: Arr AP2 block, Rin1-Abl PPI inh)
CC(=O)N1CCN(C(=O)OC2CC3CC2[C@H]2CCCCN2C3=O)CC1 (stereo not given in full)	none (no result: Arr AP2 block, Rin1-Abl PPI inh)
